Source: PMC9017786 (Peptide science (Hoboken, N.J.), 2020)

Test: Transmission electron microscopy of the peptide assemblies
Type: physicochemical
Settings: TEM; after ALP 1 U/mL, 1.0 wt% in PBS buffer pH 7.4, 24 hours, 37 °C
In short: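 Phosphopeptide (1.0 wt% total, pH 7.4 PBS) was dephosphorylated with alkaline phosphatase (1 U/mL) for 24 h at 37 °C. Samples went onto 400 mesh copper grids coated with continuous carbon film (~35 nm), were stained with uranyl acetate and air-dried, then imaged by TEM. Nanofiber width was measured from the images.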

Diameter (width) of the nanofibers: 7 ± 2 nm
Substance: Nap-wwy [compound 1]
